Reference: ChEMBL document CHEMBL4364260, “Discovery of Ziresovir as a Potent, Selective, and Orally Bioavailable Respiratory Syncytial Virus Fusion Protein Inhibitor” (J Med Chem, 2019)
The source made the active and inactive calls. The rule behind the calls is not given here.

Assays:
[1] = Clearance in CD-1 mouse at 5 mg/kg, iv or 50 mg/kg, po; format: ADME, organism-based; conditions: in vivo
How it was run: (§1)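 Single-dose PK in CD-1 mice: 5 mg/kg iv, 50 mg/kg po. Dosed as a solution in 5% DMSO, 40% PEG400, 55% of 0.9% NaCl. Plasma CL, Vss, iv T1/2, AUC and F were derived.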

[2] = Tmax in CD-1 mouse lung at 10 mg/kg/day, po administered via gavage and measured up to 24 hrs by LC/MS/MS analysis; format: ADME, organism-based
[3] = Tmax in CD-1 mouse plasma at 10 mg/kg/day, po administered via gavage and measured up to 24 hrs by LC/MS/MS analysis; format: ADME, organism-based
[4] = Plasma clearance in Wistar-Han rat at 2 mg/kg, iv or 10 mg/kg, po administered as single dose via gavage and measured up to 24 hrs by LC/MS/MS analysis; format: ADME, organism-based
How it was run: (§2)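 Male Wistar-Han rats, single dose, 2 mg/kg iv and 10 mg/kg po, run by standard procedures.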

[5] = Volume of distribution at steady state in Wistar-Han rat at 2 mg/kg, iv or 10 mg/kg, po administered as single dose via gavage and measured up to 24 hrs by LC/MS/MS analysis; format: ADME, organism-based; conditions: in vivo, read-out: Vdss; how it was run: as §2
[6] = Clearance in Beagle dog at 1 mg/kg, iv or 10 mg/kg, po; format: ADME, organism-based, Canis lupus familiaris; conditions: in vivo
How it was run: (§3)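 Beagle dog single-dose PK at 1 mg/kg iv and 10 mg/kg po, dosed as a solution in 12.5% captisol in water. Plasma clearance, Vss, iv T1/2, AUC and F were reported.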

[7] = Oral bioavailability in Beagle dog at 10 mg/kg; format: ADME, organism-based, Canis lupus familiaris; conditions: in vivo; how it was run: as §3
[8] = Oral bioavailability in CD-1 mouse at 50 mg/kg; format: ADME, organism-based; conditions: in vivo; how it was run: as §1
[9] = Antiviral activity against Human respiratory syncytial virus A strain Long infected in BALB/c mouse assessed as log reduction in virus titer in lung at 50 mg/kg, po BID administered up to 8 hrs for 4 days relative to control; format: functional
How it was run: (§4)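 Six-week-old female BALB/c mice, housed specific-pathogen-free, were anesthetized intraperitoneally with ketamine/xylazine and given RSV Long strain intranasally (5×10^5 PFU in 100 µL). Oral dosing was twice daily (0 h and 8 h) for 4 days, 12 mice per group. Mice were then euthanized with CO₂ and lungs harvested for viral titer, compared with vehicle.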

[10] = Ratio of AUC (0 to 24 hrs) in lung to plasma of CD-1 mouse at 10 mg/kg, po administered via gavage by LC-MS/MS analysis; format: ADME, organism-based; conditions: read-out: Ratio AUC
[11] = system: Human respirovirus 3; assay: Antiviral activity against Human parainfluenza virus 3 infected in human Hep2 cells assessed as reduction in virus induced cytopathic effect after 5 days by CCK-8 assay; format: functional, organism-based
[12] = Half-life in CD-1 mouse lung at 10 mg/kg/day, po administered via gavage and measured up to 24 hrs by LC/MS/MS analysis; format: ADME, organism-based
[13] = Clearance in Sprague-Dawley rat at 2 mg/kg, iv or 10 mg/kg, po; format: ADME, organism-based; conditions: in vivo
How it was run: (§5)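 Rat single-dose PK: 2 mg/kg iv and 10 mg/kg po. Compound was given as a solution in 5% DMSO/40% PEG400/55% of 0.9% saline. Plasma CL, Vss, iv half-life, AUC and oral bioavailability were reported.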

[14] = Half-life in Beagle dog at 1 mg/kg, iv; format: ADME, organism-based, Canis lupus familiaris; conditions: in vivo; how it was run: as §3
[15] = AUC (0 to 24 hrs) in Sprague-Dawley rat at 10 mg/kg, po; format: ADME, organism-based; parameters: dose 10 mg/kg, time < 24 hr, route oral; conditions: in vivo
[16] = Oral bioavailability in Sprague-Dawley rat at 10 mg/kg; format: ADME, organism-based; conditions: in vivo; how it was run: as §5
[17] = Half-life in cynomolgus monkey at 2 mg/kg, iv; format: ADME, organism-based, Macaca fascicularis; conditions: in vivo
How it was run: (§6)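 Cynomolgus monkeys got single doses of 2 mg/kg iv and 10 mg/kg po as a solution in 12.5% captisol in water. Plasma CL, Vss, iv T1/2, AUC and oral F were derived.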

[18] = Antiviral activity against Human respiratory syncytial virus A strain Long infected in human Hep2 cells assessed as reduction in virus induced cytopathic effect in presence of 40% FBS after 5 days by CCK-8 assay; format: functional, cell-based; conditions: HEp-2, 120 h
How it was run: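 RSV Long CPE assay with 40% FBS in place of the standard 10%. HEp-2 cells at 6000/well were infected next day at MOI 0.02 and kept 5 days with serially diluted compound. CCK-8 viability gave the 50% effective concentration.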

[19] = Half-life in Wistar-Han rat at 2 mg/kg, iv administered as single dose and measured up to 24 hrs by LC/MS/MS analysis; format: ADME, organism-based; conditions: in vivo; how it was run: as §2
[20] = system: Influenza A virus; assay: Antiviral activity against Influenza A virus H1N1 infected in human Hep2 cells assessed as reduction in virus induced cytopathic effect after 5 days by CCK-8 assay; format: functional; conditions: H1N1, HEp-2, 120 h
[21] = Volume of distribution at steady state in CD-1 mouse at 5 mg/kg, iv or 50 mg/kg, po; format: ADME, organism-based; conditions: in vivo, read-out: Vdss; how it was run: as §1
[22] = Antiviral activity against Human respiratory syncytial virus A strain Long infected in BALB/c mouse assessed as log reduction in virus titer in lung at 12.5 mg/kg, po BID administered up to 8 hrs for 4 days relative to control; format: functional; how it was run: as §4
[23] = AUC (0 to 24 hrs) in Wistar-Han rat at 10 mg/kg, po administered as single dose via gavage and measured up to 24 hrs by LC/MS/MS analysis; format: ADME, organism-based; parameters: dose 10 mg/kg, time < 24 hr, route oral; conditions: in vivo
How it was run: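 Single-dose PK in male Wistar-Han rats at 2 mg/kg iv or 10 mg/kg po, as a solution in 5% DMSO, 40% PEG400 and 55% 0.9% sodium chloride.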

[24] = Antiviral activity against Human respiratory syncytial virus A strain Long infected in human Hep2 cells assessed as plaque reduction […] by chloro-1-naphthol staining-based assay; format: functional
How it was run: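 HEp-2 monolayers in 12-well plates got 0.5 ml of 200 PFU/ml RSV Long with or without serial compound dilutions. After 2 h they were overlaid with DMEM/F12, 4% FBS, 0.55% agarose plus compound and incubated 3 days. Cells were fixed in 4% paraformaldehyde for 6 h and immunostained with anti-RSV mAb (1:300), then HRP anti-mouse. Plaques were developed with 4-chloro-1-naphthol/H2O2 and counted.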

[25] = Volume of distribution at steady state in cynomolgus monkey at 2 mg/kg, iv or 10 mg/kg, po; format: ADME, organism-based, Macaca fascicularis; conditions: in vivo, read-out: Vdss; how it was run: as §6
[26] = system: Human respirovirus 1; assay: Antiviral activity against Human parainfluenza virus 1 infected in human Hep2 cells assessed as reduction in virus induced cytopathic effect after 5 days by CCK-8 assay; format: functional, organism-based
[27] = Antiviral activity against Human respiratory syncytial virus A 1177 clinical isolates infected in human Hep2 cells assessed as reduction in virus induced cytopathic effect in presence of 10% FBS after 5 days by CCK-8 assay; format: functional, cell-based; conditions: human respiratory syncytial virus, 1177, HEp-2, 120 h
How it was run: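 HEp-2 cells seeded at 6000/well and infected the next day at MOI 0.02, a dose that gives about 90% CPE by day 5. Serial compound dilutions were present throughout, in standard medium with 10% FBS. Viability was read by CCK-8 at day 5, and EC50 is the concentration that cuts CPE by 50%.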

Cc1ccc2nc(N3CCS(=O)(=O)c4ccccc4C3)nc(NCC3(N)COC3)c2c1 [ZIRESOVIR]
clearance [1]: 277 mL/min/kg
Tmax [2]: 1 h
Tmax [3]: 0.25 h
clearance [4]: 58 mL/min/kg
Vd [5]: 3.9 L/kg
clearance [6]: 36 mL/min/kg
bioavailability [7]: 26%
bioavailability [8]: 66%
FC [9]: 1.9
Kp [10]: 8.6
Activity [11]: inactive
half-life [12]: 3.31 h
clearance [13]: 58 mL/min/kg
half-life [14]: 2.8 h
AUC(0-t) at 24 h [15]: 906 ng·h/mL
bioavailability [16]: 32%
half-life [17]: 1 h
EC50 [18]: 3 nM
EC90 [18]: 8 nM
half-life [19]: 1.2 h
EC90 [20]: > 100000 nM
Vd [21]: 6.3 L/kg
FC [22]: >1
AUC(0-t) at 24 h [23]: 906 ng·h/mL
EC90 [24]: 10 nM
Vd [25]: 1.9 L/kg
Activity [26]: inactive
EC50 [27]: 4 nM
EC90 [27]: 7 nM
